In one assay the target is full-length HIV-1 IN (Human immunodeficiency virus type 1 group M subtype B, UniProt P12497). Kind of assay: DLS analysis of IN multimerization. It is filed as biochemical. The note with it: 500 nM BI/D or 3 µM LEDGF/p75 added to 200 nM IN, 30 min. In outline:
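Recombinant full-length HIV-1 IN, E. coli-expressed with His or FLAG tag, at 200 nM in filtered 50 mM HEPES pH 7.4, 2 mM DTT, 2 mM MgCl2, 1 M NaCl. Test compound (500 nM) or LEDGF/p75 (3 µM) was added for 30 min. In a sequential arm, compound was added for 30 min, then LEDGF/p75 for 30 min more. DLS was recorded at 25 °C and particle size distribution calculated.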

For assay [1], the target named is FLAG-LEDGF/p75 (full length) (UniProt O75475 1-530). Description: AlphaScreen or HTRF.
FLAG-LEDGF/p75 (full length), sequence (O75475 whole entry): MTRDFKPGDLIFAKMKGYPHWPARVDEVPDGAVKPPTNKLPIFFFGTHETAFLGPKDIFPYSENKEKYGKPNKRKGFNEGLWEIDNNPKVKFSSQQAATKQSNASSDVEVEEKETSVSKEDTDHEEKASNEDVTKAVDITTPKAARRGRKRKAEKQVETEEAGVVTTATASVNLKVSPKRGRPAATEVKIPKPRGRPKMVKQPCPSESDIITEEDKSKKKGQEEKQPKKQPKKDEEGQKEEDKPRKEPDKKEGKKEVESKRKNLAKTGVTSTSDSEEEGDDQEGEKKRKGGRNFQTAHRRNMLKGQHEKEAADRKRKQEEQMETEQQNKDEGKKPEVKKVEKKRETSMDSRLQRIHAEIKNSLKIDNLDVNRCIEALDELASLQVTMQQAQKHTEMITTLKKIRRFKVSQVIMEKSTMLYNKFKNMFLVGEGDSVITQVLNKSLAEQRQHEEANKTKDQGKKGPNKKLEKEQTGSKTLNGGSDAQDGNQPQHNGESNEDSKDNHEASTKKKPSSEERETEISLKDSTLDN

As to “LEDGF/p75: cellular chromatin associated protein, cofactor that binds the HIV-1 IN tetramer; recombinant, His or FLAG tagged”, in the assay with full-length HIV-1 IN, the “estimated particle diameter (DLS) after addition to IN” value is ~ 11 nM.

B1: 6 × His-HIV-1 IN (wild type full-length HIV-1 integrase) (enzyme)
chain: FLDGIDKAQEEHEKYHSNWRAMASDFNLPPVVAKEIVASCDKCQLKGEAMHGQVDCSPGIWQLDCTHLEGKVILVAVHVASGYIEAEVIPAETGQETAYFLLKLAGRWPVKTVHTDNGSNFTSTTVKAACWWAGIKQEFGIPYNPQSQGVIESMNKELKKIIGQVRDQAEHLKTAVQMAVFIHNFKRKGGIGGYSAGERIVDIIATDIQTKELQKQITKIQNFRVYYRDSRDPVWKGPAKLLWKGEGAVVIQDNSDIKVVPRRKAKIIRDYGKQMAGDDCVASRQDED
With B1, in assay [1], the equilibrium dissociation constant (Kd) (commonly the equilibrium constant for the complex coming apart) came to 3.32 ± 0.31 nM.

The record behind these values is PMC4874862 (ACS chemical biology, 2016).
